Assay results from ChEMBL document CHEMBL1817667, “Synthesis and antimicrobial properties of some new thiazolyl coumarin derivatives” (2011).
Converted amounts (≈) assume the structure as drawn.

Columns and labels:
Format in all cases: functional
[1] = test system: Mycobacterium tuberculosis; test: Antibacterial activity against Mycobacterium tuberculosis H37Rv ATCC 27294 after 5 days by MTT assay; conditions: H37Rv ATCC 27294, 120 h
Method in brief: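 Inoculum from log-phase culture in Middlebrook 7H9 with ADC, set to McFarland no. 1 (approximately 3×10^7 CFU/mL), then diluted 1:20 in 7H9-OADC. Compounds in DMSO/water, two-fold series 3.91–250 μg/mL, tested in triplicate. Isoniazid positive control, drug-free growth wells. Incubated 37 °C, 8% CO₂. MTT–Tween 80 added to a control well; once purple, added to all wells. MIC read next day.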

Candida albicans = test: Antifungal activity against Candida albicans ATCC 10231 after 24 hrs by MTT assay; conditions: ATCC 10231, 24 h
Method in brief: (§1)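 Broth microdilution. Inocula were grown in Mueller-Hinton broth from subcultures on nutrient agar (37 °C, 48 h) and set to McFarland 0.5. Compounds in DMSO were diluted with water, then two-fold serially from 3.91 to 250 µg/mL. Gentamicin and tetracycline served as positive controls and DMSO as negative. Plates ran 37 °C for 24 h, then MTT (0.2 mg/mL) for 30 min. MIC was the lowest concentration preventing the yellow-to-purple change.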

Haemophilus influenzae = test: Antibacterial activity against Haemophilus influenzae ATCC 10211 after 24 hrs by MTT assay; method in brief: as §1
Staphylococcus aureus = test: Antibacterial activity against Staphylococcus aureus ATCC 25923 after 24 hrs by MTT assay; conditions: ATCC 25923, 24 h; method in brief: as §1
Streptococcus pyogenes = test: Antibacterial activity against Streptococcus pyogenes ATCC 19615 after 24 hrs by MTT assay; conditions: ATCC 19615, 24 h; method in brief: as §1

Compound	MIC [1] [µM]	MIC (Candida albicans) [µM]	MIC (Haemophilus influenzae; ATCC 10211, 24 h) [µM]	MIC (Staphylococcus aureus) [µM]	MIC (Streptococcus pyogenes) [µM]	MIC (Haemophilus influenzae) [µM]
O=c1oc2ccccc2cc1-c1csc(NN=C(c2ccccc2)c2ccccc2)n1	147 (≈ 62.3 µg/mL)	147 (≈ 62.3 µg/mL)	147 (≈ 62.3 µg/mL)	295 (≈ 125 µg/mL)	295 (≈ 125 µg/mL)	–
NNC(=O)c1ccncc1 [ISONIAZID]	1.3 (≈ 0.178 µg/mL)	–	–	–	–	–
O=c1oc2ccccc2cc1-c1csc(N/N=C\c2cccc(O)c2)n1	172 (≈ 62.5 µg/mL)	172 (≈ 62.5 µg/mL)	172 (≈ 62.5 µg/mL)	172 (≈ 62.5 µg/mL)	344 (≈ 125 µg/mL)	–
O=c1oc2ccccc2cc1-c1csc(N/N=C\c2ccc(O)cc2O)n1	329 (≈ 125 µg/mL)	165 (≈ 62.6 µg/mL)	329 (≈ 125 µg/mL)	82 (≈ 31.1 µg/mL)	329 (≈ 125 µg/mL)	–
O=c1oc2ccccc2cc1-c1csc(N/N=C\c2cc(Br)ccc2O)n1	17 (≈ 7.52 µg/mL)	35 (≈ 15.5 µg/mL)	17 (≈ 7.52 µg/mL)	35 (≈ 15.5 µg/mL)	17 (≈ 7.52 µg/mL)	–
O=c1oc2ccccc2cc1-c1csc(N/N=C\c2ccc(O)cc2)n1	344 (≈ 125 µg/mL)	172 (≈ 62.5 µg/mL)	344 (≈ 125 µg/mL)	344 (≈ 125 µg/mL)	172 (≈ 62.5 µg/mL)	–
O=c1oc2ccccc2cc1-c1csc(N/N=C\c2ccccc2O)n1	43 (≈ 15.6 µg/mL)	86 (≈ 31.3 µg/mL)	43 (≈ 15.6 µg/mL)	172 (≈ 62.5 µg/mL)	344 (≈ 125 µg/mL)	–
OC(Cn1cncn1)(Cn1cncn1)c1ccc(F)cc1F [FLUCONAZOLE]	–	10 (≈ 3.06 µg/mL)	–	–	–	–
C/C(=N/Nc1nc(-c2cc3ccccc3oc2=O)cs1)c1cc2cc(Br)ccc2oc1=O	15 (≈ 7.63 µg/mL)	31 (≈ 15.8 µg/mL)	15 (≈ 7.63 µg/mL)	62 (≈ 31.5 µg/mL)	62 (≈ 31.5 µg/mL)	–
COc1cccc(/C=N\Nc2nc(-c3cc4ccccc4oc3=O)cs2)c1O	79 (≈ 31.1 µg/mL)	79 (≈ 31.1 µg/mL)	79 (≈ 31.1 µg/mL)	159 (≈ 62.6 µg/mL)	159 (≈ 62.6 µg/mL)	–
C/C(=N\Nc1nc(-c2cc3ccccc3oc2=O)cs1)c1ccc(O)cc1	> 663	331 (≈ 125 µg/mL)	331 (≈ 125 µg/mL)	165 (≈ 62.3 µg/mL)	165 (≈ 62.3 µg/mL)	–
CN(C)[C@@H]1C(O)=C(C(N)=O)C(=O)[C@@]2(O)C(O)=C3C(=O)c4c(O)cccc4[C@@](C)(O)[C@H]3C[C@@H]12 [TETRACYCLINE]	–	–	35 (≈ 15.6 µg/mL)	70 (≈ 31.1 µg/mL)	14 (≈ 6.22 µg/mL)	–
O=c1oc2ccccc2cc1-c1csc(N/N=C\c2c(O)ccc3ccccc23)n1	75 (≈ 31 µg/mL)	151 (≈ 62.4 µg/mL)	151 (≈ 62.4 µg/mL)	75 (≈ 31 µg/mL)	75 (≈ 31 µg/mL)	–
C/C(=N/Nc1nc(-c2cc3ccccc3oc2=O)cs1)c1cc2ccc(O)cc2oc1=O	17 (≈ 7.57 µg/mL)	140 (≈ 62.4 µg/mL)	35 (≈ 15.6 µg/mL)	17 (≈ 7.57 µg/mL)	72 (≈ 32.1 µg/mL)	–
GENTAMICIN	–	–	–	–	–	13
O=c1oc2ccccc2cc1-c1csc(N/N=C\c2cccc3ccccc23)n1	157 (≈ 62.4 µg/mL)	157 (≈ 62.4 µg/mL)	314 (≈ 125 µg/mL)	157 (≈ 62.4 µg/mL)	314 (≈ 125 µg/mL)	–
